M5 PAM – human M5 muscarinic receptor positive allosteric modulators, primary screen, CHO-K1 cells, Fluo-8 calcium fluorescence | CHO-K1 hM5, ACh EC20 PAM; 0% = ACh EC20, 100% = ACh EC100 | activation, % at 3 µM | 360,000 compounds, 0.3% hits;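 active means activation above the run cutoff, the mean activation of all test compounds plus 3 SD, cut at about 18% in these data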
Target sequence (P08912 whole entry, looked up): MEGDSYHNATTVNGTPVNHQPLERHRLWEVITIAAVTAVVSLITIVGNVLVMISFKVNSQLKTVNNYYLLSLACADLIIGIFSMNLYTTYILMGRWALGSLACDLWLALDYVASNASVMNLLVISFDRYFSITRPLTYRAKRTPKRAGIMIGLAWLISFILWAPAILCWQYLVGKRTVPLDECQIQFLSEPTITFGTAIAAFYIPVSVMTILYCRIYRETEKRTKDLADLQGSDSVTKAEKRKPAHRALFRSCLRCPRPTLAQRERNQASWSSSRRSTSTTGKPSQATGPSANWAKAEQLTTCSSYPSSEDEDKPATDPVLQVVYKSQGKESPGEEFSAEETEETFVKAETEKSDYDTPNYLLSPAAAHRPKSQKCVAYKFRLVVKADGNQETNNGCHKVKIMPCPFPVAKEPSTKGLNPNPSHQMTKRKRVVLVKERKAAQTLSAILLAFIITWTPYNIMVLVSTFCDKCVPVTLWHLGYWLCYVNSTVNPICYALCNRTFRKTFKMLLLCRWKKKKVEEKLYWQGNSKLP
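Probe or stimulus: acetylcholine, EC20 level; Assay system: human M5 receptor in CHO-K1 cells; Schedule: compound preincubation 140 s before EC20 acetylcholine addition; Technique: intracellular calcium via Fluo-8 fluorescence; Dosing: single-point, 3 µM nominal; Read-out basis: percent activation from peak-over-basal fluorescence ratio, scaled EC20-to-EC100 acetylcholine; Repeats: one well per compound, no replicates.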
M4 PAM – human M4 muscarinic receptor positive allosteric modulators, primary screen, CHO-K1 cells, Fluo-8 calcium fluorescence; 360,000 compounds, 0.4% hits; CHO-K1 hM4/Gqi5, ACh EC20; 0% = ACh EC20, 100% = maximal ACh; AID 624126, 2012; activation, % at 3 µM;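 active means activation above its plate's cutoff, the mean activation of sample wells plus 3 SD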
M5 ag – human M5 muscarinic receptor agonists, primary screen, CHO-K1 cells, Fluo-8 calcium fluorescence; Muscarinic acetylcholine receptor M5 (Homo sapiens), P08912; CHO-K1 hM5 cells; 0% DMSO wells, 100% maximal acetylcholine response; activation, % at 3 µM; 360,000 compounds, 0.19% hits; AID 624037, 2012;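 active means activation above the run's mean over test compounds plus 3 SD, cut at about 23% in these data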;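 further: signal is peak over basal fluorescence ratio across the kinetic read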
CHRM4 agonist – human M4 muscarinic receptor agonists, primary screen, CHO-K1 cells, Fluo-8 calcium fluorescence. Muscarinic acetylcholine receptor M4 (Homo sapiens), P08173. CHO-K1 hM4/Gqi5; vehicle 0%, full acetylcholine response 100%. activation, % at 3 µM. 360,000 compounds, 0.14% hits. AID 624127, 2012;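 active means activation above the run mean over all test wells plus 3 SD, cut at about 32% in these data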;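 further: peak over basal fluorescence ratio per well then scaled between controls; 0% = DMSO wells and 100% = acetylcholine at EC100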
M5 antag – human M5 muscarinic receptor antagonists, primary screen, CHO cells, Fluo-8 calcium fluorescence; Muscarinic acetylcholine receptor M5 (Homo sapiens), P08912; CHO-hM5 cells, ACh EC80; inhibition, % at 3 µM; 360,000 compounds, 0.59% hits; AID 624040, 2012;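 active means inhibition above a per-plate cutoff, the mean of that plate's test compounds plus 3 SD, cut at about 27% in these data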;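 further: 0% = acetylcholine EC80 with DMSO and 100% = DMSO without agonist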
M4 antag – human M4 muscarinic receptor antagonists, primary screen, CHO cells, Fluo-8 calcium fluorescence | AID 624125, 2012 | 360,000 compounds, 0.73% hits | inhibition, % at 3 µM | CHO-hM4 cells, ACh EC80;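 active means inhibition above its plate's cutoff, the mean inhibition of sample wells plus 3 SD, cut at about 27% in these data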;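 further: 0% = acetylcholine EC80 with DMSO and 100% = DMSO without agonist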
The depositor's hits bear a star. In the library only some 1.8% were active in any assay of this set; here they are far more common.

SMILES	M5 PAM	M4 PAM	M5 ag	CHRM4 agonist	M5 antag	M4 antag
Nc1nnc(-c2cccc([N+](=O)[O-])c2)o1	-2	-9	-4	2	7	7
O=C(Oc1ccc([N+](=O)[O-])cc1)C1CC(=O)N(c2ccc3c(c2)OCCO3)C1 (stereo not given)	1	3	7	4	8	-11
Cc1ccc(C(=O)N2CCCC2)cc1S(=O)(=O)Nc1cccc(C)c1C	-1	6	0	4	4	-9
N#C/C(=C\c1ccc(N2CCOCC2)o1)C(=O)NCCc1ccccc1	-23	-13	47*	34*	16	3
CCOC(=O)c1c(NC(=O)CN2CCN(S(=O)(=O)c3cc(Cl)ccc3Cl)CC2)sc(C(=O)N(C)C)c1C	-18	-13	-10	8	16	41*
Cc1oc(C(C)(C)C)cc1C(=O)NCc1ccc2c(c1)OCO2	0	2	1	2	9	-10
CCCCCCCc1nc2sc3c(c2c(=O)n1N)CC(C)(C)OC3	-1	7	-2	0	15	7
O=C1NC[C@@H](CCCCN2C[C@H](Cc3ccccc3)N(CC3CCCCC3)C(=O)C2=O)N(CC2CCCCC2)C1=O	-3	7	11	59*	3	-12
COc1ccc(N2CCN(C(=O)C3(S(=O)(=O)c4ccc(C)cc4)CC3)CC2)cc1	23*	-4	0	2	-15	-9
CC1CCCC(NC(=O)c2cccc(S(=O)(=O)N3CCOCC3)c2)C1C (stereo not given)	-4	16*	1	1	-3	-19
Cn1cc(CNC(=O)c2cc(COc3ccc4c(c3)CCCC4)on2)cn1	-2	3	-4	8	4	3
CCC(C(=O)Nc1ccc(C(=O)Nc2ccccc2C(=O)O)cc1)c1ccccc1 (stereo not given)	2	17*	-1	-2	6	-3
O=C(NNC(=S)NC(=O)C12CC3CC(CC(C3)C1)C2)c1ccncc1	-16	-29	28*	76*	12	12
Cc1c(NC(=O)CN2CCC(C(N)=O)CC2)cccc1[N+](=O)[O-]	21*	-2	3	2	-3	3
CCOC(=O)c1ccc(NC(=O)c2ncn3c2C(=O)NC[C@H]3C)cc1	0	11	0	1	1	-17
Cc1cc(C)cc(-n2c(=O)c3sccc3n(CC(=O)NCc3ccco3)c2=O)c1	22*	28	-1	0	6	23
C(=C\c1ccccc1)/CN1CCN(C(c2cccc3ccccc23)c2nnnn2C2CCCC2)CC1 (stereo not given)	-22	-16	-6	1	99*	96*
Cn1nc(C(C)(C)C)cc1NC(=O)C1(C)CCN1C(=O)Cc1ccc(-c2ccccc2)cc1 (stereo not given)	-10	-9	1	16	11	5
COc1ccc(N2CCN(S(=O)(=O)c3ccc(OC)cc3)CC2)cc1	-4	-7	2	3	6	-3
Cc1ccc(NC(=O)CSCC(=O)NC2=NCCS2)cc1	-4	1	4	0	5	-2
O=C(C1CCN(S(=O)(=O)N2CCC3(CC2)OCCO3)CC1)N1CCc2ccccc2C1	-2	3	5	6	-4	-1
COc1ccc(CCNC(=O)c2ccc(S(=O)(=O)N3CCCCC3)cc2)cc1	-5	0	2	6	9	-4
CN(C)CC#CCOC(c1ccccc1)c1ccccc1	-35	-24	-17	0	26	27*
CCCCn1c(N)c(N(CCOC)C(=O)C2CCN(S(=O)(=O)c3ccc(C)cc3C)CC2)c(=O)[nH]c1=O	-2	24*	3	1	1	2
CCc1nnc(NC(=O)c2cc(-c3ccco3)nc3ccccc23)s1	14	4	1	1	-5	-8
SMILES	M5 PAM	M4 PAM	M5 ag	CHRM4 agonist	M5 antag	M4 antag
c1ccc(OCCOCCN2CCN(C(c3ccccc3)c3ccccc3)CC2)cc1	-22	-44	-8	1	52*	86*
CCOC(=O)COc1ccc(S(=O)(=O)N2CCN(c3ccc(OC)cc3)CC2)cc1	-15	-9	-3	14	33*	9
Cc1nn(C)c(C)c1N1C(=O)c2cccc3c(N)ccc(c23)C1=O	-15	-32	38*	82*	28*	28*
O=C(CCC1CCCCC1)NC1CCCCC1	-1	-1	-1	0	5	0
CNC(=O)c1cc2cccc(OC)c2oc1=O	2	6	1	1	0	-6
Cc1ccc(OCCC(=O)OCC(=O)c2c(N)n(CC(C)C)c(=O)n(C)c2=O)cc1	-28	-10	3	16	16	0
CC(C)n1cc(/C(N)=N/O)c(=O)n(Cc2ccccc2)c1=O	39*	13*	4	6	16	22
Cc1ccc(-c2nc(CS(=O)CC(=O)NCc3ccc(Cl)cc3)c(C)o2)cc1 (stereo not given)	-1	9	-2	0	-3	-15
O=C(COc1ccccc1)Nc1nc2cc3c(cc2s1)OCO3	-7	-1	-3	5	27*	0
Cc1ccc(S(=O)(=O)NCCNS(=O)(=O)c2ccc(C)cc2)cc1	-7	-1	-2	5	4	4
CCCNC(=O)C1(C)CCCN(C(=O)c2cccc(OC(F)(F)F)c2)C1 (stereo not given)	1	-6	1	0	1	-2
CC(C)(C)NCCC(O)c1cc(C(F)(F)F)nc2c(C(F)(F)F)cccc12 (stereo not given)	5	-3	4	14	3	-2
CCN(C(=O)c1c([N+](=O)[O-])cnn1C)c1ccccc1	1	4	-2	1	0	14
CC(C)[C@@H]1Cc2[nH]n(C)c(=O)c2[C@H](c2ccc(F)cc2)O1	1	3	1	0	9	-9
O=C(Nc1nnc([C@@H]2C[C@H](O)[C@@H](CO)O2)s1)NC1CCCCC1	0	13	1	1	-1	-15
C[C@@H](O)Cc1cn(CC(=O)NCCCCCCCCCCC(=O)N2CCNCC2)nn1	5	5	-3	1	5	4
Cc1cc(C)nc(-n2nc(C)c(Sc3ccc(F)cc3)c2N)n1	7	23*	3	2	1	3
NNC(=O)c1oc2nc(-c3cccs3)cc(-c3ccco3)c2c1N	15	26*	0	13	25	14
C[C@H](OC(=O)c1[nH]cnc1C(=O)N1CCN(C(=O)OC(C)(C)C)CC1)c1ccccc1	0	3	-3	1	11	-7

Bioassay records as filed in PubChem BioAssay.
